Experimental data taken from publication PMC5548007 (European journal of medicinal chemistry, 2017).
Like-named read-outs stand apart in the source and are kept apart here.

Legend:
[1] = Oral pharmacokinetic study in Sprague-Dawley rats; assay type: in vivo, rat; conditions: single oral dose 10 mg/kg
Method in brief: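 Male Sprague-Dawley rats (250–300 g, n = 4) received a single 10 mg/kg oral gavage in 5% DMSO/40% PEG 400/55% saline. Tail-vein blood was taken into EDTA at 1, 3, 6 and 24 h, and plasma was stored at −80 °C. Plasma was extracted with chloroform/methanol (2:1) using a 13C2,15N-tamoxifen internal standard. Quantitation was by UPLC–triple-quadrupole MS/MS with a water/acetonitrile 0.05% formic acid gradient.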

[2] = tested on: rats; assay: Acute in vivo toxicity in rats; conditions: oral 10 mg/kg
Method in brief: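 Male Sprague-Dawley rats (250–300 g), n = 4, dosed once by oral gavage at 10 mg/kg in 5% DMSO / 40% PEG 400 / 55% saline. Dosing was part of a pharmacokinetic study, with tail-vein blood drawn at 1, 3, 6 and 24 h. Time to death after oral dosing was recorded in hours.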

[3] = tested on: PC-3 cells; assay: Cell cycle analysis by flow cytometry with propidium iodide staining; assay type: cell-based, human; conditions: for Cell cycle phase of arrest: PC-3, 28 at 5 μM, 46 at 4 μM
Method in brief: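 PC-3 cells were seeded at 200,000/well and allowed to attach for 3 h. They were treated with test compound at 4 or 5 μM, or DMSO vehicle, at 37 °C and harvested at 16 or 24 h, including floating cells. Cells were fixed in cold 80% ethanol for 30 min at 4 °C and RNase-treated for 30 min at 37 °C. Staining used propidium iodide (50 μg/mL stock) for 30 min, and DNA content was read by flow cytometry within 0.5–1 h.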

[4] = Metabolic profiling by liver microsome incubation; assay type: in vitro ADME, human; conditions: 37 °C, 60 min, NADPH; mono-hydroxylation products by HRMS
Method in brief: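 Pooled human liver microsomes in potassium phosphate buffer (pH 7.4) with NADPH solutions A and B were preincubated for 5 min at 37 °C. Test compound was added from a 10 mM stock and incubated for 60 min at 37 °C. Methanol stopped the reaction, and samples were centrifuged at 10,000 × g for 4 min at 4 °C. Supernatant was analysed by UHPLC with high-resolution mass spectrometry.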

[5] = tested on: three human prostate cancer cell lines; assay: Anti-proliferative potency across three prostate cancer cell lines; assay type: cell-based; conditions: read-out: IC50 range in three prostate cancer cell lines
Method in brief: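 Human prostate cancer cells were grown at 37 °C in 5% CO2: PC-3 and LNCaP in RPMI-1640, DU-145 in EMEM, each with 10% FBS and 1% penicillin/streptomycin. Cells were seeded at 3,200/well and exposed to test compound for 3 days, with DMSO as vehicle control. WST-1 reagent was added for 3 h at 37 °C and absorbance read at 430 nm. IC50 came from linear inhibition over ≥5 doses, averaged over triplicates.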

[6] = tested on: PC-3 cells; assay: WST-1 cell proliferation assay, PC-3; assay type: cell-based; conditions: Homo sapiens, PC-3, 72 h, read-out: IC50 PC-3
Method in brief: (§1)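 PC-3 and LNCaP cells grown in RPMI-1640, DU145 in EMEM, each with 10% FBS and 1% penicillin/streptomycin at 37 °C, 5% CO2. Cells seeded at 3,200/well, then exposed 3 days to at least five doses of test compound, with DMSO as vehicle control. WST-1 reagent added for 3 h at 37 °C, absorbance read at 430 nm. IC50 taken from linear inhibition plot; mean ± SD of triplicates.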

[7] = tested on: DU145 cells; assay: WST-1 cell proliferation assay, DU145; assay type: cell-based; conditions: Homo sapiens, DU-145, 72 h, read-out: IC50 DU145
Method in brief: as §1

[8] = tested on: LNCaP cells; assay: WST-1 cell proliferation assay, LNCaP; assay type: cell-based; conditions: Homo sapiens, 72 h, read-out: IC50 LNCaP
Method in brief: as §1

[9] = mice, single oral dose 1 mg/kg; cited from earlier work
[10] = tested on: PC-3 cells; conditions: cited from earlier work

CCC(C)n1ccnc1/C=C/C(=O)/C=C/c1sc(C)nc1C(F)(F)F (stereo not drawn) [Compd 28, (1E,4E)-1-(1-(sec-Butyl)-1H-imidazol-2-yl)-5-(2-methyl-4-(trifluoromethyl)thiazol-5-yl)penta-1,4-dien-3-one]
Peak plasma concentration in molar units [1]: 5.27 µM
Acute in vivo toxicity (tolerability) [2]: without observed toxicity
Lower cell population at G2 phase vs control, 16 h ([3]; 5 μM, 16 h): 10%
Higher cell population at G0/G1 phase vs control, 24 h ([3]; 5 μM, 24 h): 4%
Lower cell population at G2 phase vs control, 24 h ([3]; 5 μM, 24 h): 3%
Cell cycle phase of arrest [3]: cell cycle arrest at the G0/G1 phase
Major metabolic products detected after microsomal incubation [4]: three major metabolic products

CCCn1ccnc1/C=C/C(=O)/C=C/c1nc2ccccc2n1CCC [Compd 46, (1E,4E)-1-(1-Propyl-1H-benzo[d]imidazole-2-yl)-5-(1-propyl-1H-imidazole-2-yl)penta-1,4-dien-3-one]
Time to death after oral dosing [2]: about 48 hours
Cell cycle phase of arrest [3]: cell cycle arrest at the G0/G1 phase

CCn1c(/C=C/C(=O)/C=C/c2sc(C)nc2C(F)(F)F)nc2ccccc21 [Compd 49, (1E,4E)-1-(1-Ethyl-1H-benzo[d]imidazol-2-yl)-5-(2-methyl-4-(trifluoromethyl)thiazol-5-yl)penta-1,4-dien-3-one]
Acute in vivo toxicity (tolerability) [2]: without observed toxicity
Major metabolic products detected after microsomal incubation [4]: two major metabolic products

CC(C)n1c(/C=C/C(=O)/C=C/c2ccccn2)nc2ccccc21 [Compd 58, (1E,4E)-1-(1-Isopropyl-1H-benzo[d]imidazol-2-yl)-5-(pyridin-2-yl)penta-1,4-dien-3-one]
Time to death after oral dosing [2]: ~72 h
IC50 [5]: 0.03 to 0.12 µM

COc1cc(/C=C/C(=O)CC(=O)/C=C/c2ccc(O)c(OC)c2)ccc1O [Curcumin]
IC50 [6]: 25.4 ± 2.15 µM
IC50 [7]: 26.2 ± 0.65 µM
IC50 [8]: 13.6 ± 2.69 µM
Area under curve (AUC) [9]: 2.85 ng·h/mL
Cell cycle phase of arrest [10]: G1/S phase
